Test results taken from ChEMBL document CHEMBL1125041, “New inhibitors of renin that contain novel phosphostatine Leu-Val replacements” (J Med Chem, 1990).

Assays:
Renin = molecular target: T1, Renin (Homo sapiens, UniProt P00797); assay: Inhibition of purified human renal renin at pH 6.
T1 sequence (P00797 whole entry): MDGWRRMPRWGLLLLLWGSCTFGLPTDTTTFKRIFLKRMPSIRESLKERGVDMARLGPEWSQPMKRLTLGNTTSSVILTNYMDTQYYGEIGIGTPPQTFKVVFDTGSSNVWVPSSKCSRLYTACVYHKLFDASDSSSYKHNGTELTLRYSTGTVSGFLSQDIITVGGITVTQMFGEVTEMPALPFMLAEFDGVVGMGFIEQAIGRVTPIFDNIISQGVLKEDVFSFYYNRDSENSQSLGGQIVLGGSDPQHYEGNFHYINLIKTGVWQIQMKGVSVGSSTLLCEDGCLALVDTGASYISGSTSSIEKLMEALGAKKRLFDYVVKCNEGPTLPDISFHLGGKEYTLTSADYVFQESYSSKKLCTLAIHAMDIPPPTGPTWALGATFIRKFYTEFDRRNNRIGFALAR
Summary of the method: (§1)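 Purified human renal renin enzyme assay at pH 6.0, following a previously described method. IC50 values were determined. Where IC50 exceeded 10^-6 M, no IC50 was determined and percent inhibition was reported at the stated concentration.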

Cathepsin D (Bos taurus) [1] = molecular target: T2, Cathepsin D (Bos taurus) (UniProt P80209); assay: Tested for inhibition of Cathepsin D from bovine was determined at 10e-5 M
T2 sequence (whole entry): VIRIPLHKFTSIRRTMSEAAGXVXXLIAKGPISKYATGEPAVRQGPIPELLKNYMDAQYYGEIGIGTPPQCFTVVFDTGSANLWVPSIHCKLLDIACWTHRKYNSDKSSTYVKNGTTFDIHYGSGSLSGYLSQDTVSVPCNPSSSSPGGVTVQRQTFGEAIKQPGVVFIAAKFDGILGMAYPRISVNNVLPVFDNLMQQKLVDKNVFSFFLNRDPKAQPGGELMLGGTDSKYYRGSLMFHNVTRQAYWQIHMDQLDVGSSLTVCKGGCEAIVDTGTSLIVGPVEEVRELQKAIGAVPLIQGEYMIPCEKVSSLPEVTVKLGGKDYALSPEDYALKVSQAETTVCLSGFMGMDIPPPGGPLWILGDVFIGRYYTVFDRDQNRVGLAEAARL

Pepsin A (Sus scrofa) [2] = molecular target: Pepsin A (Sus scrofa) (UniProt P00791); assay: In vitro inhibitory activity against porcine pepsin was determined at 10e-5 M
Chain of Pepsin A (Sus scrofa) (P00791 60-385 limits assumed): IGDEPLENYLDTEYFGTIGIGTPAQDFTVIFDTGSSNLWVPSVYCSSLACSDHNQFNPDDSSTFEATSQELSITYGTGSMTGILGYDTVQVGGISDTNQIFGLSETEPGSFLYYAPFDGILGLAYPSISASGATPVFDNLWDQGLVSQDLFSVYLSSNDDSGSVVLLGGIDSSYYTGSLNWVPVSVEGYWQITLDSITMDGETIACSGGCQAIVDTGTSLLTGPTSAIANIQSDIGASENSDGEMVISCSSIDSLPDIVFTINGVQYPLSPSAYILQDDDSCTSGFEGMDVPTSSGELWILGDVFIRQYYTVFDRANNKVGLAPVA

Pepsin A (Sus scrofa) [3] = molecular target: Pepsin A (Sus scrofa) (UniProt P00791); assay: Inhibitory activity against Porcine pepsin at a concentration of 10e-5 M
Cathepsin D (Bos taurus) [4] = molecular target: T2, Cathepsin D (Bos taurus); assay: Tested for inhibition of Cathepsin D from bovine at a concentration of 10e-5 M
Renin (Homo sapiens) = molecular target: T3, Renin (Homo sapiens) (UniProt P00797); assay: The compound was tested in vitro for inhibition of purified human renal renin at pH 6 and a concentration of 10e-6 M; summary of the method: as §1
T3 sequence (whole entry): T1 sequence (P00797 whole entry)

Compound | IC50 (Renin) | other results
COP(=O)(C[C@H](O)[C@H](CC1CCCCC1)NC(=O)[C@H](Cc1c[nH]cn1)NC(=O)[C@H](Cc1ccccc1)NC(=O)CC(C)(C)C)OC | 0.047 µM | inhibition (Cathepsin D (Bos taurus) [1]): 6%; inhibition (Pepsin A (Sus scrofa) [2]): 3%
COP(=O)(C[C@H](O)[C@H](Cc1ccccc1)NC(=O)[C@H](Cc1c[nH]cn1)NC(=O)[C@H](Cc1ccccc1)NC(=O)OC(C)(C)C)OC | 1.5 µM | –
CC(C)(C)OC(=O)N[C@@H](Cc1ccccc1)C(=O)N[C@@H](Cc1c[nH]cn1)C(=O)N[C@@H](CC1CCCCC1)[C@@H](O)CP1(=O)OCCCO1 | 0.08 µM | inhibition (Cathepsin D (Bos taurus) [1]): 0%; inhibition (Pepsin A (Sus scrofa) [2]): 2%
COP(=O)(O)C[C@H](O)[C@H](CC1CCCCC1)NC(=O)[C@H](CC(C)C)NC(=O)[C@H](Cc1ccccc1)NC(=O)OC(C)(C)C | 0.35 µM | –
COP(=O)(C[C@H](O)[C@H](CC(C)C)NC(=O)[C@H](Cc1c[nH]cn1)NC(=O)[C@H](Cc1ccccc1)NC(=O)OC(C)(C)C)OC | 5.1 µM | –
COP(=O)(C[C@@H](O)[C@H](Cc1ccccc1)NC(=O)[C@H](Cc1c[nH]cn1)NC(=O)[C@H](Cc1ccccc1)NC(=O)OC(C)(C)C)OC | 4 µM | –
COP(=O)(C[C@H](O)[C@H](CC1CCCCC1)NC(=O)[C@H](CC(C)C)NC(=O)[C@H](Cc1ccccc1)NC(=O)OC(C)(C)C)OC | 0.02 µM | inhibition (Cathepsin D (Bos taurus) [1]): 86%; inhibition (Pepsin A (Sus scrofa) [2]): 21%
COP(=O)(CC(O)[C@H](Cc1ccccc1)NC(=O)[C@H](C)NC(=O)C(Cc1ccccc1)NC(=O)OC(C)(C)C)OC (stereo partly specified) | 15 µM | –
CCOC(=O)N[C@@H](Cc1ccccc1)C(=O)N[C@@H](Cc1c[nH]cn1)C(=O)N[C@@H](CC1CCCCC1)[C@@H](O)CP(=O)(OC)OC | 0.05 µM | inhibition (Cathepsin D (Bos taurus) [1]): 0%; inhibition (Pepsin A (Sus scrofa) [2]): 4%
CC(C)(C)OC(=O)N[C@@H](Cc1ccccc1)C(=O)N[C@@H](Cc1c[nH]cn1)C(=O)N[C@@H](CC1CCCCC1)[C@@H](O)CP(C)(C)=O (stereo in doubt; 24) | – | inhibition (Renin (Homo sapiens)): 49%
CC(C)(C)OC(=O)N[C@@H](Cc1ccccc1)C(=O)N[C@@H](Cc1c[nH]cn1)C(=O)N[C@@H](CC1CCCCC1)[C@@H](O)CP(C)(C)=O (stereo in doubt; 23) | – | inhibition (Renin (Homo sapiens)): 24%

More lines, main results first:

IC50 (Renin) | Compound | other results
0.4 µM | CCCCOP(=O)(C[C@H](O)[C@H](CC1CCCCC1)NC(=O)[C@H](Cc1c[nH]cn1)NC(=O)[C@H](Cc1ccccc1)NC(=O)OC(C)(C)C)OCCCC | –
0.072 µM | CCOP(=O)(C[C@H](O)[C@H](CC1CCCCC1)NC(=O)[C@H](Cc1c[nH]cn1)NC(=O)[C@H](Cc1ccccc1)NC(=O)OC(C)(C)C)OCC | inhibition (Pepsin A (Sus scrofa) [3]): 0%; inhibition (Cathepsin D (Bos taurus) [4]): 0%
1.5 µM | CC(C)OP(=O)(C[C@H](O)[C@H](CC1CCCCC1)NC(=O)[C@H](Cc1c[nH]cn1)NC(=O)[C@H](Cc1ccccc1)NC(=O)OC(C)(C)C)OC(C)C | –
0.09 µM | COP(=O)(C[C@@H](O)[C@H](CC1CCCCC1)NC(=O)[C@H](Cc1c[nH]cn1)NC(=O)[C@H](Cc1ccccc1)NC(=O)OC(C)(C)C)OC | –
0.039 µM | COP(=O)(C[C@H](O)[C@H](CC1CCCCC1)NC(=O)[C@H](Cc1c[nH]cn1)NC(=O)[C@H](Cc1ccccc1)NC(=O)OC(C)(C)C)OC | –
